The subject of one data set is Staphylococcus aureus. The data set can be described thus: Antibacterial activity against Staphylococcus aureus MTCC737 measured after 6 hrs by broth microdilution assay. The note with it: MTCC737, 6 h. Type of data set: functional. The method, boiled down:
(§1)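 Broth microdilution per CLSI; 5×10^5 cfu/mL bacteria in LB broth; compounds from DMSO stocks, final DMSO under 0.6%, with DMSO control. Plates incubated at the strain's recommended growth temperature and time; growth read as OD600.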
(In general: In broth dilution the organism is exposed to a series of concentrations in liquid medium.)

Data set [1] concerns Staphylococcus epidermidis. The data set can be described thus: Antibacterial activity against Staphylococcus epidermidis MTCC3615 by broth microdilution assay. Type of data set: functional. A digest of the protocol: as §1
A short description of data set [2]: Antibacterial activity against Arthrobacter chlorophenolicus A6MTCC3706 by broth microdilution assay. Type of data set: functional. The conditions noted are these: Pseudarthrobacter chlorophenolicus. The method, boiled down:
as §1

The test system of another data set is Escherichia coli. The experiment in a line: Antibacterial activity against Escherichia coli MTCC1916 by broth microdilution assay. Type of data set: functional. A digest of the protocol: as §1
The next data set has as its system Pseudomonas aeruginosa. The experiment in a line: Antibacterial activity against Pseudomonas aeruginosa MTCC1688 by broth microdilution assay. Type of data set: functional. A digest of the protocol:
as §1

The subject of a further data set is HEK293. The experiment in a line: Cytotoxicity against HEK293 cells measured after 24 hrs by MTT assay. The note with it: Homo sapiens, HEK293, 24 h. In kind it is cell-based. A digest of the protocol: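 HEK 293 cells, 4000/well, seeded overnight in DMEM + 10% FBS at 37°C in CO2; compound dose series for 24 h (final DMSO <0.5%, DMSO-only control). MTT at 1 mg/mL final for 3 h, formazan dissolved in DMSO, absorbance 595 nm; IC50 from triplicate OD data.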
In general terms: Tetrazolium assays rely on reduction of a dye to a coloured formazan, in cell work by metabolically active cells.

The nature of data set [3]: Binding affinity to pCDNA 3.1 (unknown origin) assessed as DNA unwinding effect at 5:1 compound to DNA ratio measured after 16 hrs by EtBr staining agarose gel shift assay. A digest of the protocol:
(§2)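 pCDNA3.1 plasmid (amplified in E. coli DH5α), 40 µM, in 50 mM NaP pH 7, 10 mM NaCl, mixed with compound at set compound:DNA base-pair ratios; 16 h at 37°C. Run on 1% agarose at 50 V ~3 h, stained with EtBr 1 µg/mL for 5 min, imaged.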
In general terms: A gel shift assay detects complexes by their altered migration in electrophoresis.

Data set [4] can be described thus: Selectivity index, ratio of IC50 for HEK293 cells to MIC for Staphylococcus aureus MTCC737. The conditions noted are these: human, read-out: Selectivity Index. Type of data set: toxicity.
Data set [5] can be described thus: Binding affinity to pCDNA 3.1 (unknown origin) assessed as DNA unwinding effect at 1:1 to 5:1 compound to DNA ratio measured after 16 hrs by EtBr staining agarose gel shift assay. A digest of the protocol:
as §2

For data set [6], the system named is Calf thymus DNA. The data set can be described thus: Binding affinity to calf thymus DNA assessed as change in B-DNA structure at 265 nm by circular dichroism method. In kind it is nucleic-acid assay. The note with it: Bos taurus.
Data set [7] deals with Calf thymus DNA. The data set can be described thus: Binding affinity to calf thymus DNA assessed as appearance of induced CD at […] by circular dichroism method. The note with it: Bos taurus. In kind it is nucleic-acid assay.
The test system of data set [8] is DNA. The experiment in a line: Inhibition of ethidium bromide binding to Staphylococcus aureus DNA by fluorescence assay. Type of data set: nucleic-acid assay. A digest of the protocol:
(§3)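 Fluorescence intercalator displacement: S. aureus genomic DNA 10 µM plus EtBr 5 µM in 10 mM NaP pH 7, 10 mM NaCl, 1% DMSO, at 25 and 37 °C; titrated with 2.5–100 µM compound. Excitation 480 nm, emission 520–700 nm, inner-filter corrected, triplicates; Stern–Volmer analysis, F0/F = 1 + Ksv[Q].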

In data set [9] the test system is DNA. The data set can be described thus: Inhibition of ethidium bromide binding to Staphylococcus aureus DNA assessed as Stern-Volmer quenching constant by fluorescence assay. In kind it is nucleic-acid assay. The method, boiled down: as §3
For data set [10], the system named is Calf thymus DNA. The data set can be described thus: Binding affinity to calf thymus DNA by isothermal titration calorimetric analysis. Type of data set: nucleic-acid assay. The conditions noted are these: Bos taurus.

Converted amounts (≈) assume the structure as drawn. The source made the active and inactive calls. No cut-off for these calls is given here.

As a reminder, the MIC is the least concentration at which growth counts as inhibited. Higher therefore signals a need for much substance. The term IC50 denotes the concentration needed to halve the response being measured. The low end stands for higher potency, the high end for lower potency. Take `CS[C@@H]1SC[C@H]2C(=O)N(C)[C@@H](C(C)C)C(=O)OC[C@@H](NC(=O)c3cnc4ccccc4n3)C(=O)N[C@@H](C)C(=O)N(C)[C@@H]1C(=O)N(C)[C@@H](C(C)C)C(=O)OC[C@@H](NC(=O)c1cnc3ccccc3n1)C(=O)N[C@@H](C)C(=O)N2C`: the MIC in the data set on Staphylococcus aureus is 0.04 mg/L (≈ 0.0363 µM); in data set [1], 0.02 mg/L (≈ 0.0182 µM); in data set [2], 0.07 mg/L (≈ 0.0636 µM); against Escherichia coli, 21 mg/L (≈ 19.1 µM); against Pseudomonas aeruginosa, greater than 200 mg/L. Besides, the IC50 in the data set with HEK293 turned out to be 0.014 mg/L (≈ 0.0127 µM).
As to `CN(C)CCCCNc1nc2cc([N+](=O)[O-])ccc2nc1NCc1ccc(C(F)(F)F)cc1`, the MIC with Staphylococcus aureus is 3.47 mg/L (≈ 7.5 µM); in data set [1], 3.47 mg/L (≈ 7.5 µM); in [2], 3.47 mg/L (≈ 7.5 µM); in the data set on Escherichia coli, 2.31 mg/L (≈ 4.99 µM); against Pseudomonas aeruginosa, greater than 230 mg/L. For the same compound, the IC50 with HEK293 was found to be 9.73 mg/L (≈ 21 µM).
Turning to `O=[N+]([O-])c1ccc2nc(NCc3ccc(C(F)(F)F)cc3)c(N3CCNCC3)nc2c1`, the MIC stood at 3.03 mg/L (≈ 7.01 µM) with Staphylococcus aureus; 4.32 mg/L (≈ 9.99 µM) in data set [1]; 4.32 mg/L (≈ 9.99 µM) in [2]; 4.32 mg/L (≈ 9.99 µM) with Escherichia coli; 10.8 mg/L (≈ 25 µM) in the data set on Pseudomonas aeruginosa. Half-maximal inhibition in the data set with HEK293 (IC50) required 9.61 mg/L (≈ 22.2 µM).
With `CN(C)CCCNc1nc2cc([N+](=O)[O-])ccc2nc1NCc1ccc(F)cc1`, the MIC against Staphylococcus aureus is 7.97 mg/L (≈ 20 µM); in [1], 5.98 mg/L (≈ 15 µM); in data set [2] it was 3.98 mg/L (≈ 9.99 µM); against Escherichia coli it was 86.3 mg/L (≈ 217 µM); against Pseudomonas aeruginosa, greater than 200 mg/L. The same compound had a 50% inhibitory concentration (IC50) with HEK293 of 4.28 mg/L (≈ 10.7 µM). Further, the outcome in [3] was Active.
As for `CN(C)CCCNc1nc2cc([N+](=O)[O-])ccc2nc1NCc1ccccc1`, the MIC was found to be 11.4 mg/L (≈ 30 µM) in the data set with Staphylococcus aureus; 13.3 mg/L (≈ 35 µM) in [1]; 7.6 mg/L (≈ 20 µM) in data set [2]; 114 mg/L (≈ 300 µM) against Escherichia coli; 57 mg/L (≈ 150 µM) in the data set with Pseudomonas aeruginosa. The same compound registered an IC50 in the data set on HEK293 of 2.74 mg/L (≈ 7.2 µM).
Take `CN(C)CCCNc1nc2cc([N+](=O)[O-])ccc2nc1NCc1ccccc1Br`: the MIC is 3.45 mg/L (≈ 7.51 µM) in the data set with Staphylococcus aureus; 4.59 mg/L (≈ 9.99 µM) in [1]; 2.76 mg/L (≈ 6.01 µM) in data set [2]; greater than 230 mg/L in the data set with Escherichia coli; greater than 230 mg/L against Pseudomonas aeruginosa. This compound also displayed a 50% inhibitory concentration (IC50) with HEK293 of 51.9 mg/L (≈ 113 µM). Besides, the selectivity ratio in data set [4] amounted to 15.
Consider `CN(C)CCCNc1nc2cc([N+](=O)[O-])ccc2nc1NCc1ccccc1C(F)(F)F`, for which the MIC in the data set on Staphylococcus aureus is 3.36 mg/L (≈ 7.49 µM); in data set [1], 2.24 mg/L (≈ 4.99 µM); in data set [2] it was 2.91 mg/L (≈ 6.49 µM); with Escherichia coli, 68.3 mg/L (≈ 152 µM); against Pseudomonas aeruginosa, greater than 224 mg/L. The half-inhibitory concentration (IC50) in the data set on HEK293 came to 24.7 mg/L (≈ 55 µM).
For the compound `CN(C)CCCNc1nc2cc([N+](=O)[O-])ccc2nc1NCc1ccc(Cl)cc1`, the minimum inhibitory concentration (MIC) against Staphylococcus aureus is 3.11 mg/L (≈ 7.5 µM); in data set [1] it was 6.22 mg/L (≈ 15 µM); in data set [2] it was 2.49 mg/L (≈ 6 µM); against Escherichia coli, greater than 207 mg/L; in the data set on Pseudomonas aeruginosa, greater than 207 mg/L. The IC50 in the data set on HEK293 is 10.7 mg/L (≈ 25.9 µM).
For `Cc1ccc(CNc2nc3ccc([N+](=O)[O-])cc3nc2NCCCN(C)C)cc1`, the MIC with Staphylococcus aureus is 5.92 mg/L (≈ 15 µM); in [1] it was 3.94 mg/L (≈ 9.99 µM); in data set [2] it was 2.76 mg/L (≈ 7 µM); against Escherichia coli, 110 mg/L (≈ 279 µM); in the data set with Pseudomonas aeruginosa it was greater than 200 mg/L. Further, in the data set on HEK293, the IC50 came to 15.8 mg/L (≈ 40 µM).
For `CN(C)CCCNc1nc2cc([N+](=O)[O-])ccc2nc1NCc1cccc(C(F)(F)F)c1`, the MIC against Staphylococcus aureus was 0.89 mg/L (≈ 1.98 µM); in [1], 0.89 mg/L (≈ 1.98 µM); in data set [2], 1.57 mg/L (≈ 3.5 µM); against Escherichia coli it was 34.3 mg/L (≈ 76.5 µM); with Pseudomonas aeruginosa, greater than 200 mg/L. For the same compound, the IC50 in the data set on HEK293 was determined as 7.99 mg/L (≈ 17.8 µM). Moreover, the selectivity ratio in data set [4] was found to be 9. In addition, the result in data set [5] was Active. Further, the Activity result with Calf thymus DNA [6] and with Calf thymus DNA [7] was “Dose-dependent effect” each time. Besides, the inhibition result in the data set with DNA [8] is “Dose-dependent effect”. Moreover, in the data set with DNA [9], the KSV is 1.7 ×10⁴ /M. The compound further yielded a Ka in the data set with Calf thymus DNA [10] of 3.06 ×10⁴ /M.

The values above are taken from ChEMBL document CHEMBL4373710, “DNA Structural Alteration Leading to Antibacterial Properties of 6-Nitroquinoxaline Derivatives” (J Med Chem, 2019).
